Series [1] has as its system Rattus norvegicus. The experiment in a line: Volume of urine 6 hr after the compound was administered 125 mg/kg po in rat. The class given is ADME, organism-based. Further details: dose 125 mg/kg, route oral. The note with it: in vivo. The method in brief:
(§1)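 Onset/duration protocol: male Sprague-Dawley rats (HC/CFY, 175-200 g), food and water withdrawn for 18 h before and during the test. Single gavage dose in 1% carboxymethyl cellulose/0.1% Tween 80 (0.5 mL/100 g bw), then distilled water load (2.5 mL/100 g bw po). Two rats per metabolic cage, six pairs per group. Urine collected at 0-1, 1-2, 2-3, 3-4 and 4-6 h; Na+ by flame photometry. Vehicle controls; nonpaired Student t-test.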

Series [2] concerns Rattus norvegicus. Put plainly: Mean sodium excretion in rats when compound administered at 10 mg/kg po and vehicle dosed at 39.48 umol/kg. Type of series: ADME, organism-based. Further details: dose 10 mg/kg, route oral. The note with it: in vivo. The method in brief: (§2)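 Male Sprague-Dawley rats (HC/CFY, 175-200 g) fasted and water-deprived 18 h before and during the test. Dosed by gavage at 2.5-160 mg/kg in 1% carboxymethyl cellulose/0.1% Tween 80, 0.5 mL/100 g bw. Immediately hydrated with water (2.5 mL/100 g bw, po). Urine collected 6 h in metabolic cages; Na+ and K+ by flame photometry; mean mequiv/6 h/kg bw; nonpaired Student t-test.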

Series [3] relates to Rattus norvegicus. Put plainly: Mean urinary output in rats when compound administered at 5 mg/kg po and vehicle dosed at 19.74 umol/kg. The class given is ADME, organism-based, Urine. Further details: dose 5 mg/kg, route oral. The note with it: in vivo. The method in brief:
(§3)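 Water-loaded male Sprague-Dawley rats (HC/CFY, 175-200 g) fasted and without water for 18 h. Oral gavage of 2.5-160 mg/kg in 1% CMC with 0.1% Tween 80, then distilled water 2.5 mL/100 g po. Urine collected 6 h in metabolic cages, mean output in mL/6 h/kg bw. Unpaired Student t-test against vehicle; dose-response by linear regression.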

Series [4] relates to Rattus norvegicus. Put plainly: Mean sodium excretion in rats when compound administered at 80 mg/kg po and vehicle dosed at 315.88 umol/kg. The note with it: in vivo. The class given is ADME, organism-based. Further details: dose 80 mg/kg, route oral. The method in brief: as §2
Series [5] relates to Rattus norvegicus. The experiment in a line: Mean sodium excretion in rats when compound administered at 0 mg/kg po and vehicle dosed at 0 umol/kg. Type of series: ADME, organism-based. More on the design: dose 0 mg/kg, route oral. The note with it: in vivo. In a few lines: as §2
Series [6] concerns Rattus norvegicus. Put plainly: Mean Chlorine excretion in rats when compound administered at 0 mg/kg po and vehicle dosed at 0 umol/kg. The note with it: in vivo. Further details: dose 0 mg/kg, route oral. Type of series: ADME, organism-based.
Series [7] concerns Rattus norvegicus. Put plainly: Urinary sodium 1 hr after the compound was administered 125 mg/kg po in rat. Type of series: ADME, organism-based, Urine. The note with it: in vivo. Further details: dose 125 mg/kg, route oral. The method in brief: (§4)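 Onset and duration study in fasted, water-loaded male Sprague-Dawley rats housed two per metabolic cage, six pairs per group. Single oral dose given, then water 2.5 mL/100 g po. Urine volume and sodium (flame photometry) measured over 0-1, 1-2, 2-3, 3-4 and 4-6 h intervals. Mean values compared with vehicle by Student t-test.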

For series [8], the system named is Rattus norvegicus. The experiment in a line: Mean potassium excretion in rats when compound administered at 0 mg/kg po and vehicle dosed at 0 umol/kg. To be noted: in vivo. Type of series: ADME, organism-based. Further details: dose 0 mg/kg, route oral. The method in brief: (§5)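 Male Sprague-Dawley rats (HC/CFY, 175-200 g), no food or water for 18 h before and during the test. Single gavage dose (2.5-160 mg/kg; vehicle 1% carboxymethyl cellulose/0.1% Tween 80, 0.5 mL/100 g bw), then distilled water 2.5 mL/100 g bw po. Individual metabolic cages, 6 h urine. K+ by flame photometry, Cl- colorimetric, as mequiv/6 h/kg bw; unpaired Student t-test vs control.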

Series [9] deals with Rattus norvegicus. The experiment in a line: Post dosing time interval of maximum activity. The class given is functional. In a few lines: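 Interval of peak activity taken from timed urine collections (0-1, 1-2, 2-3, 3-4, 4-6 h) after a single oral dose in water-loaded fasted rats, […]. Urine volume and Na+ excretion followed over time.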
The test system of series [10] is Rattus norvegicus. The experiment in a line: Mean sodium excretion in rats when compound administered at 5 mg/kg po and vehicle dosed at 19.74 umol/kg. The class given is ADME, organism-based. Further details: dose 5 mg/kg, route oral. To be noted: in vivo. In a few lines: as §2
Series [11] concerns Rattus norvegicus. Put plainly: Volume of urine 3h after the compound was administered 125 mg/kg po in rat. More on the design: dose 125 mg/kg, route oral. To be noted: in vivo. Type of series: ADME, organism-based. In a few lines:
as §1

Series [12] relates to Rattus norvegicus. Put plainly: Urinary sodium 6 hr after the compound was administered 125 mg/kg po in rat. The class given is ADME, organism-based, Urine. Further details: dose 125 mg/kg, route oral. The note with it: in vivo. In a few lines:
as §1

The test system of series [13] is Rattus norvegicus. The experiment in a line: Mean Chlorine excretion in rats when compound administered at 160 mg/kg po and vehicle dosed at 631.76 umol/kg. The class given is ADME, organism-based. Further details: dose 160 mg/kg, route oral. The note with it: in vivo. In a few lines: as §5
Series [14] has as its system Rattus norvegicus. Put plainly: Mean Chlorine excretion in rats when compound administered at 20 mg/kg po and vehicle dosed at 78.97 umol/kg. Type of series: ADME, organism-based. Further details: dose 20 mg/kg, route oral. The note with it: in vivo. In a few lines:
as §5

The subject of series [15] is Rattus norvegicus. The experiment in a line: Mean sodium excretion in rats when compound administered at 20 mg/kg po and vehicle dosed at 78.97 umol/kg. Type of series: ADME, organism-based. More on the design: dose 20 mg/kg, route oral. To be noted: in vivo. The method in brief:
as §2

Series [16] has as its system Rattus norvegicus. The experiment in a line: Urinary sodium 3h after the compound was administered 125 mg/kg po in rat. The note with it: in vivo. Further details: dose 125 mg/kg, route oral. The class given is ADME, organism-based, Urine. In a few lines: as §4
Series [17] has as its system Rattus norvegicus. The experiment in a line: Mean Chlorine excretion in rats when compound administered at 10 mg/kg po and vehicle dosed at 39.48 umol/kg. To be noted: in vivo. Type of series: ADME, organism-based. More on the design: dose 10 mg/kg, route oral. In a few lines:
as §5

Series [18] has as its system Rattus norvegicus. The experiment in a line: Mean Chlorine excretion in rats when compound administered at 80 mg/kg po and vehicle dosed at 315.88 umol/kg. Further details: dose 80 mg/kg, route oral. The class given is ADME, organism-based. The note with it: in vivo. The method in brief:
as §5

Series [19] concerns Rattus norvegicus. The experiment in a line: Mean potassium excretion in rats when compound administered at 40 mg/kg po and vehicle dosed at 157.94 umol/kg. The class given is ADME, organism-based. Further details: dose 40 mg/kg, route oral. To be noted: in vivo. The method in brief: as §2
The test system of series [20] is Rattus norvegicus. The experiment in a line: Mean urinary output in rats when compound administered at 160 mg/kg po and vehicle dosed at 631.76 umol/kg. The class given is ADME, organism-based, Urine. More on the design: dose 160 mg/kg, route oral. To be noted: in vivo. The method in brief:
as §3

Series [21] relates to Rattus norvegicus. The experiment in a line: Mean sodium excretion in rats when compound administered at 160 mg/kg po and vehicle dosed at 631.76 umol/kg. Further details: dose 160 mg/kg, route oral. The note with it: in vivo. The class given is ADME, organism-based. The method in brief: as §2
Series [22] concerns Rattus norvegicus. The experiment in a line: Mean urinary output in rats when compound administered at 80 mg/kg po and vehicle dosed at 315.88 umol/kg. Type of series: ADME, organism-based, Urine. More on the design: dose 80 mg/kg, route oral. The note with it: in vivo. The method in brief: as §3
Series [23] is described as follows: Acute toxicity in mice when given po. The class given is organism-based. To be noted: mouse, in vivo, read-out: DL50 (the source's name). The method in brief:
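Male Swiss mice (SPF, HC/CFLP strain, 20–25 g), oral dosing; mortality followed over 15 days; LD50 derived by the Litchfield and Wilcoxon method.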

For `Nc1nc(N)c2nc(-c3ccccc3)c(N)nc2n1`, the Urine volume in the series on Rattus norvegicus [1] worked out at 4.36 mL; in the series on Rattus norvegicus [11] it was 2.73 mL. Besides, the Na is given as 2.61 m equiv 6hr-1 kg-1 (body weight)-1 with Rattus norvegicus [2]; 3.37 m equiv 6hr-1 kg-1 (body weight)-1 in the series with Rattus norvegicus [4]; 0.58 m equiv 6hr-1 kg-1 (body weight)-1 in the series with Rattus norvegicus [5]; 2.28 m equiv 6hr-1 kg-1 (body weight)-1 in the series with Rattus norvegicus [10]; 2.42 m equiv 6hr-1 kg-1 (body weight)-1 with Rattus norvegicus [15]; 3.32 m equiv 6hr-1 kg-1 (body weight)-1 in the series with Rattus norvegicus [21]. The V with Rattus norvegicus [3] was 30.19 ml 6hr-1 (kg of body weight)-1; with Rattus norvegicus [20] it was 52 ml 6hr-1 (kg of body weight)-1; in the series on Rattus norvegicus [22], 44.92 ml 6hr-1 (kg of body weight)-1. Moreover, the Cl- with Rattus norvegicus [6] is recorded as 0.88 m equiv 6hr-1 kg-1 (body weight)-1; in the series on Rattus norvegicus [13] it was 3.05 m equiv 6hr-1 kg-1 (body weight)-1; with Rattus norvegicus [14] it was 1.83 m equiv 6hr-1 kg-1 (body weight)-1; with Rattus norvegicus [17], 1.89 m equiv 6hr-1 kg-1 (body weight)-1; with Rattus norvegicus [18] it was 2.8 m equiv 6hr-1 kg-1 (body weight)-1. Besides, the “Urinary Na+” value with Rattus norvegicus [7] is listed as 0.04 m equiv; in the series on Rattus norvegicus [12], 0.46 m equiv; in the series on Rattus norvegicus [16] it was 0.19 m equiv. In addition, the K with Rattus norvegicus [8] is on record as 0.5 m equiv 6hr-1 kg-1 (body weight)-1; in the series with Rattus norvegicus [19], 0.18 m equiv 6hr-1 kg-1 (body weight)-1. In the series on Rattus norvegicus [9], this molecule registered a Time of 6 h. Also, the LD50 in [23] worked out at 344 mg/kg.

(Values after ChEMBL document CHEMBL1125330, “N-substituted pyrazino[2,3-c][1,2,6]thiadiazine 2,2-dioxides. A new class of diuretics” (J Med Chem, 1992).)
